Data published in ChEMBL document CHEMBL3259713, “Dissecting the structure of thiopeptides: assessment of thiazoline and tail moieties of baringolin and antibacterial activity optimization” (J Med Chem, 2014).
In brackets after ≈: the same amount, converted by molar mass. Square brackets hold non-standard residues; d marks the D form. Peptide text beside a SMILES is read from it. * marks the point of attachment. Dha = C=C(N)C(=O)O; X1 = O=C(c1cscn1)*

Assays:
Bacillus subtilis = test: Antibacterial activity against Bacillus subtilis ATCC 6633 assessed as growth inhibition after 24 hrs by CLSI M7-A9 broth microdilution method; assay type: functional; conditions: ATCC 6633, 24 h
In short: (§1)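 Isolates from frozen stocks subcultured at least twice on sheep blood agar and grown 24 h before testing. Inoculum made by direct suspension in saline to 0.5 McFarland turbidity. MIC determined by broth microdilution in Mueller-Hinton broth following CLSI M7-A9, incubated at 35 °C for 24 h.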

Staphylococcus aureus = test: Antibacterial activity against Staphylococcus aureus assessed as growth inhibition after 24 hrs by CLSI M7-A9 broth microdilution method; assay type: functional; in short: as §1
Cutibacterium acnes = test: Antibacterial activity against Propionibacterium acnes assessed as growth inhibition after 24 hrs by CLSI M11-A8 broth microdilution method; assay type: functional
In short: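 This anaerobe was subcultured at least twice from frozen stock on supplemented Brucella agar and grown 48 h before testing. Inoculum was a direct saline suspension at 0.5 McFarland. MIC was by microdilution in Brucella broth with hemin (5 μg/mL), vitamin K1 and 5% lysed horse blood per CLSI M11-A8, 35 °C for 24 h under anaerobic conditions.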

Micrococcus luteus = test: Antibacterial activity against Micrococcus luteus ATCC 9341 assessed as growth inhibition after 24 hrs by CLSI M7-A9 broth microdilution method; assay type: functional; conditions: ATCC 9341, 24 h; in short: as §1
[1] = Solubility of the compound in water after 48 hrs by spectrophotometer analysis; assay type: physicochemical
In short: (§2)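 About 1 mg of solid was combined with a known volume of solvent so that the solution was saturated. It was vortexed 1 min, shaken 48 h and centrifuged at 10000 rpm for 3 min. Dissolved compound in the supernatant was measured by absorbance at 304 nm.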

[2] = Solubility of the compound in 0.1 M phosphate buffer after 48 hrs by spectrophotometer analysis; assay type: physicochemical; in short: as §2

Row | Compound | MIC (Bacillus subtilis) | MIC (Staphylococcus aureus) | MIC (Cutibacterium acnes) | MIC (Micrococcus luteus) | solubility at 48 h [1] | solubility at 48 h [2]
1 | C=C(NC(=O)c1csc(-c2ccc3c(n2)-c2csc(n2)-c2csc(n2)[C@@H]2CCCN2C(=O)[C@H](Cc2ccc(O)cc2)NC(=O)C2CSC(=N2)[C@H](Cc2ccccc2)NC(=O)c2csc(n2)[C@H](CC(N)=O)NC(=O)c2nc-3oc2C)n1)C(=O)N[C@@H](C)C(=O)N1CCC[C@H]1C(N)=O (stereo partly drawn) | 0.25 µg/mL (≈ 0.181 µM) | 0.25 µg/mL (≈ 0.181 µM) | 0.125 µg/mL (≈ 0.0907 µM) | 0.5 µg/mL (≈ 0.363 µM) |  | 
2 | C=C(NC(=O)C(=C)NC(=O)[C@@H]1CCCN1C(=O)[C@H](C)NC(=O)C(=C)NC(=O)c1cscn1)C(N)=O (X1-[Dha]AP[Dha][Dha]-NH2) | > 8 µg/mL | > 8 µg/mL | 8 µg/mL (≈ 15.9 µM) | 2 µg/mL (≈ 3.97 µM) | 4660 µg/mL (≈ 9260 µM) | 6650 µg/mL (≈ 13200 µM)
3 | CCOC(=O)c1csc(-c2ccc3c(n2)-c2csc(n2)-c2csc(n2)[C@@H]2CCCN2C(=O)[C@H](Cc2ccc(O)cc2)NC(=O)C2CSC(=N2)[C@H](Cc2ccccc2)NC(=O)c2csc(n2)[C@H](CC(N)=O)NC(=O)c2nc-3oc2C)n1 (stereo partly drawn) | 8 µg/mL (≈ 6.84 µM) | > 8 µg/mL | 4 µg/mL (≈ 3.42 µM) | 4 µg/mL (≈ 3.42 µM) |  | 
4 | C=C(NC(=O)[C@@H]1CCCN1C(=O)[C@H](C)NC(=O)C(=C)NC(=O)c1csc(-c2ccc3c(n2)-c2csc(n2)-c2csc(n2)[C@@H]2CCCN2C(=O)[C@H](Cc2ccc(O)cc2)NC(=O)c2csc(n2)[C@H](Cc2ccccc2)NC(=O)c2csc(n2)[C@H](CC(N)=O)NC(=O)c2nc-3oc2C)n1)C(N)=O | 0.5 µg/mL (≈ 0.346 µM) | 0.5 µg/mL (≈ 0.346 µM) | 8 µg/mL (≈ 5.54 µM) | 2 µg/mL (≈ 1.38 µM) |  | 
5 | C=C(NC(=O)C(=C)NC(=O)[C@@H]1CCCN1C(=O)[C@H](C)NC(=O)C(=C)NC(=O)c1csc(-c2ccc3c(n2)-c2csc(n2)-c2csc(n2)[C@@H]2CCCN2C(=O)[C@H](Cc2ccc(O)cc2)NC(=O)[C@H]2CSC(=N2)[C@H](Cc2ccccc2)NC(=O)c2csc(n2)[C@H](CC(N)=O)NC(=O)c2nc-3oc2C)n1)C(N)=O | 0.25 µg/mL (≈ 0.165 µM) | 0.25 µg/mL (≈ 0.165 µM) | 0.125 µg/mL (≈ 0.0825 µM) | 0.5 µg/mL (≈ 0.33 µM) |  | 

Continued, values first:

Row | MIC (Bacillus subtilis) | MIC (Staphylococcus aureus) | MIC (Cutibacterium acnes) | MIC (Micrococcus luteus) | solubility at 48 h [1] | solubility at 48 h [2] | Compound
6 | > 8 µg/mL | > 8 µg/mL | 4 µg/mL (≈ 3.43 µM) | 2 µg/mL (≈ 1.71 µM) |  |  | CCOC(=O)c1csc(-c2ccc3c(n2)-c2csc(n2)-c2csc(n2)[C@@H]2CCCN2C(=O)[C@H](Cc2ccc(O)cc2)NC(=O)c2csc(n2)[C@H](Cc2ccccc2)NC(=O)c2csc(n2)[C@H](CC(N)=O)NC(=O)c2nc-3oc2C)n1
7 | 8 µg/mL (≈ 7.02 µM) | 2 µg/mL (≈ 1.76 µM) | 2 µg/mL (≈ 1.76 µM) | > 8 µg/mL |  | 23 µg/mL (≈ 20.2 µM) | Cc1oc2nc1C(=O)N[C@@H](CC(N)=O)c1nc(cs1)C(=O)N[C@@H](Cc1ccccc1)c1nc(cs1)C(=O)N[C@@H](Cc1ccc(O)cc1)C(=O)N1CCC[C@H]1c1nc(cs1)-c1nc(cs1)-c1nc(-c3nc(C(=O)O)cs3)ccc1-2
8 | 8 µg/mL (≈ 7.03 µM) | 1 µg/mL (≈ 0.878 µM) | 8 µg/mL (≈ 7.03 µM) | > 8 µg/mL |  | 7 µg/mL (≈ 6.15 µM) | Cc1oc2nc1C(=O)N[C@@H](CC(N)=O)c1nc(cs1)C(=O)N[C@@H](Cc1ccccc1)c1nc(cs1)C(=O)N[C@@H](Cc1ccc(O)cc1)C(=O)N1CCC[C@H]1c1nc(cs1)-c1nc(cs1)-c1nc(-c3nc(C(N)=O)cs3)ccc1-2
9 | 0.5 µg/mL (≈ 0.346 µM) | 0.5 µg/mL (≈ 0.346 µM) | 0.5 µg/mL (≈ 0.346 µM) | 1 µg/mL (≈ 0.691 µM) |  |  | C=C(NC(=O)[C@@H]1CCCN1C(=O)[C@H](C)NC(=O)C(=C)NC(=O)c1csc(-c2ccc3c(n2)-c2csc(n2)-c2csc(n2)[C@@H]2CCCN2C(=O)[C@H](Cc2ccc(O)cc2)NC(=O)C2CSC(=N2)[C@H](Cc2ccccc2)NC(=O)c2csc(n2)[C@H](CC(N)=O)NC(=O)c2nc-3oc2C)n1)C(N)=O (stereo partly drawn)
10 | 1 µg/mL (≈ 0.661 µM) | 0.5 µg/mL (≈ 0.33 µM) | 8 µg/mL (≈ 5.28 µM) | 2 µg/mL (≈ 1.32 µM) |  |  | C=C(NC(=O)C(=C)NC(=O)[C@@H]1CCCN1C(=O)[C@H](C)NC(=O)C(=C)NC(=O)c1csc(-c2ccc3c(n2)-c2csc(n2)-c2csc(n2)[C@@H]2CCCN2C(=O)[C@H](Cc2ccc(O)cc2)NC(=O)c2csc(n2)[C@H](Cc2ccccc2)NC(=O)c2csc(n2)[C@H](CC(N)=O)NC(=O)c2nc-3oc2C)n1)C(N)=O
11 | 8 µg/mL (≈ 5.82 µM) | 0.5 µg/mL (≈ 0.363 µM) | 4 µg/mL (≈ 2.91 µM) | 2 µg/mL (≈ 1.45 µM) |  |  | C=C(NC(=O)c1csc(-c2ccc3c(n2)-c2csc(n2)-c2csc(n2)[C@@H]2CCCN2C(=O)[C@H](Cc2ccc(O)cc2)NC(=O)c2csc(n2)[C@H](Cc2ccccc2)NC(=O)c2csc(n2)[C@H](CC(N)=O)NC(=O)c2nc-3oc2C)n1)C(=O)N[C@@H](C)C(=O)N1CCC[C@H]1C(N)=O
12 | 0.03 µg/mL (≈ 0.0237 µM) | 0.03 µg/mL (≈ 0.0237 µM) | 0.06 µg/mL (≈ 0.0474 µM) | 0.5 µg/mL (≈ 0.395 µM) |  | 18 µg/mL (≈ 14.2 µM) | Cc1oc2nc1C(=O)N[C@@H](CC(N)=O)c1nc(cs1)C(=O)N[C@@H](Cc1ccccc1)c1nc(cs1)C(=O)N[C@@H](Cc1ccc(O)cc1)C(=O)N1CCC[C@H]1c1nc(cs1)-c1nc(cs1)-c1nc(-c3nc(C(=O)N[C@H]4CC[C@H](C(=O)O)CC4)cs3)ccc1-2
